Assay results from ChEMBL document CHEMBL4017514, “Discovery of Novel Macrocyclic Hedgehog Pathway Inhibitors Acting by Suppressing the Gli-Mediated Transcription” (J Med Chem, 2017).
The source made the active and inactive calls. No cut-off for these calls is given here.

Tests used:
Mus musculus [1] = species: Mus musculus; assay: Inhibition of hedgehog signaling pathway in mouse Shh Light2 cells harboring Gli2 plasmid assessed as reduction in Gli2-mediated transcriptional activity by luciferase reporter gene assay; assay type: cell-based
Mus musculus [2] = species: Mus musculus; assay: Inhibition of hedgehog signaling pathway in mouse Shh Light2 cells harboring Gli1 plasmid assessed as reduction in Gli1-mediated transcriptional activity by luciferase reporter gene assay; assay type: cell-based
Mus musculus [3] = species: Mus musculus; assay: Inhibition of hedgehog signaling pathway in mouse Light2 cells in Shh conditioned medium by Gli-luciferase reporter gene assay; assay type: cell-based
Method in brief: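 Light II cells (NIH-3T3 stably transfected with Gli-responsive firefly luciferase and Renilla expression vector) stimulated with ShhN conditioned medium. This medium was collected from ShhN-transfected HEK293 cells kept in 0.1% FBS. Firefly luciferase normalized to Renilla. IC50 given as mean ± SD (nM) from three separate experiments.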

Mus musculus [4] = species: Mus musculus; assay: Inhibition of hedgehog signaling pathway in mouse Light2 cells in Shh conditioned medium at 1 uM by Gli-luciferase reporter gene assay relative to control; assay type: cell-based
Mus musculus [5] = species: Mus musculus; assay: Inhibition of hedgehog signaling pathway in mouse NIH/3T3 cells assessed as downregulation of Shh-induced Gli1 mRNA expression levels at 300 nM after 36 hrs by RT-qPCR analysis; assay type: cell-based
Method in brief: (§1)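 NIH-3T3 or C3H10T1/2 cells treated as indicated for 36 h, then collected for RT-qPCR of Gli1 and ptch1 mRNA. Data given as mean ± SD.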

Mus musculus [6] = species: Mus musculus; assay: Inhibition of hedgehog signaling pathway in mouse C3H10T1/2 cells assessed as downregulation of Shh-induced Gli1 mRNA expression levels at 300 nM after 36 hrs by RT-qPCR analysis; assay type: cell-based; method in brief: as §1
Mus musculus [7] = species: Mus musculus; assay: Inhibition of hedgehog signaling pathway in mouse NIH/3T3 cells assessed as downregulation of Shh-induced ptch1 mRNA expression levels at 300 nM after 36 hrs by RT-qPCR analysis; assay type: cell-based; method in brief: as §1
Mus musculus [8] = species: Mus musculus; assay: Inhibition of hedgehog signaling pathway in mouse C3H10T1/2 cells assessed as downregulation of Shh-induced ptch1 mRNA expression levels at 300 nM after 36 hrs by RT-qPCR analysis; assay type: cell-based; method in brief: as §1
Homo sapiens [9] = species: Homo sapiens; assay: Inhibition of TNFalpha-induced NFkappaB activation in HEK293 cells at 1 uM after 24 hrs by dual luciferase reporter gene assay; assay type: cell-based
Method in brief: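 HEK293 cells carrying NF-κB firefly reporter plus Renilla, stimulated with TNF-α and treated for 24 h. Cells lysed for dual luciferase assay, firefly signal normalized to Renilla. Data given as mean ± SD.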

Homo sapiens [10] = species: Homo sapiens; assay: Inhibition of PGE2-stimulated TCF/LEF activity in human LS174T cells at 1 uM measured after 6 hrs by dual luciferase reporter gene assay; assay type: cell-based
Method in brief: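 LS174T cells carrying TCF/LEF reporter, stimulated with PGE2 and treated for 6 h. Dual luciferase read-out, firefly normalized to Renilla. Data given as mean ± SD.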

Mus musculus [11] = species: Mus musculus; assay: Inhibition of hedgehog signaling pathway in mouse NIH/3T3 cells harboring sufu shRNA assessed as downregulation of Gli1 mRNA expression at 300 nM by RT-qPCR analysis; assay type: cell-based
Mus musculus [12] = species: Mus musculus; assay: Inhibition of hedgehog signaling pathway in mouse NIH/3T3 cells harboring sufu shRNA assessed as downregulation of ptch1 mRNA expression at 300 nM by RT-qPCR analysis; assay type: cell-based
[13] = target: Bromodomain-containing protein 4 (Homo sapiens) (UniProt O60885); assay: Inhibition of BRD4 (unknown origin) at 10 uM
Mus musculus [14] = species: Mus musculus; assay: Inhibition of hedgehog signaling pathway in mouse NIH/3T3 cells assessed as reduction in edogenous expression of Gli1 protein by immunoblot analysis; assay type: cell-based
Method in brief: (§2)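 NIH-3T3 cells cultured in 10% FBS were exposed to compound at various concentrations for 24 h. Endogenous Gli1 and Gli2 detected by Western blot.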

Mus musculus [15] = species: Mus musculus; assay: Inhibition of hedgehog signaling pathway in mouse NIH/3T3 cells assessed as reduction in edogenous expression of Gli2 protein by immunoblot analysis; assay type: cell-based; method in brief: as §2
Mus musculus [16] = species: Mus musculus; assay: Inhibition of hedgehog signaling pathway in mouse NIH/3T3 cells hoarboring Gli1 plasmid assessed as reduction in ectopic expression of Gli1 protein at 50 to 1000 nM by immunoblot analysis; assay type: cell-based
Mus musculus [17] = species: Mus musculus; assay: Inhibition of hedgehog signaling pathway in mouse NIH/3T3 cells hoarboring Gli2 plasmid assessed as reduction in ectopic expression of Gli2 protein at 50 to 1000 nM by immunoblot analysis; assay type: cell-based
Mus musculus [18] = species: Mus musculus; assay: Inhibition of hedgehog signaling pathway in mouse Light2 cells harboring wild type Smo after 36 hrs by Gli luciferase activity; assay type: cell-based
Method in brief: (§3)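 Light II cells (NIH-3T3 stably carrying Gli-responsive firefly luciferase and Renilla vector) transfected with wild-type, D473H or W535L Smo plasmid. Exposed to compound for 36 h, then dual luciferase assay with firefly/Renilla normalization. IC50 derived and given as mean ± SD.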

Mus musculus [19] = species: Mus musculus; assay: Inhibition of hedgehog signaling pathway in mouse Light2 cells harboring Smo D473H mutant after 36 hrs by Gli luciferase activity; assay type: cell-based; method in brief: as §3
Mus musculus [20] = species: Mus musculus; assay: Inhibition of hedgehog signaling pathway in mouse Light2 cells harboring Smo W535L mutant after 36 hrs by Gli luciferase activity; assay type: cell-based; method in brief: as §3
Medulloblastoma cell [21] = assay: Antiproliferative activity against mouse Ptch+/- p53-/- medulloblastoma cells assessed as reduction in cell proliferation after 72 hrs by MTS assay; assay type: functional, cell-based
Method in brief: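 Tumor cells obtained from ptch+/−;p53−/− medulloblastoma allografts by mechanical mincing and collagenase digestion. Cultured in Neurobasal A with B-27, EGF 20 ng/mL, bFGF 20 ng/mL, nonessential amino acids and N-acetylcysteine 60 μg/mL. Exposed to compounds for 72 h, then proliferation read by MTS assay. Data given as mean ± SD.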

Mus musculus [22] = species: Mus musculus; assay: Inhibition of hedgehog signaling pathway in mouse Ptch+/- p53-/- medulloblastoma cells assessed as reduction in GLI1 mRNA expression at 3 uM by RT-qPCR analysis
Method in brief: (§4)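 ptch+/−;p53−/− medulloblastoma cells kept in Neurobasal A/B-27 medium with EGF and bFGF, then treated. Gli1 and ptch1 mRNA measured by RT-qPCR. Data given as mean ± SD.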

Mus musculus [23] = species: Mus musculus; assay: Inhibition of hedgehog signaling pathway in mouse Ptch+/- p53-/- medulloblastoma cells assessed as reduction in ptch1 mRNA expression at 3 uM by RT-qPCR analysis; method in brief: as §4
Mus musculus [24] = assay: Downregulation of Gli1 mRNA expression level in athymic nude mouse implanted with mouse Ptch+/- p53-/- medulloblastoma cells at 25 to 50 mg/kg, ip bid for 15 consecutive days measured after 4 hrs of last dosage by RT-qPCR analysis; assay type: functional, organism-based
Method in brief: (§5)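 Same allograft model (n = 5), dosed ip twice daily for 15 days in 0.5% methylcellulose/0.2% Tween-80 suspension. Tumors harvested 4 h after the last dose. Gli1 and ptch1 mRNA quantified by RT-qPCR. Data given as mean ± SD.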

Mus musculus [25] = assay: Downregulation of ptch1 mRNA expression level in athymic nude mouse implanted with mouse Ptch+/- p53-/- medulloblastoma cells at 25 to 50 mg/kg, ip bid for 15 consecutive days measured after 4 hrs of last dosage by RT-qPCR analysis; assay type: functional, organism-based; method in brief: as §5
Medulloblastoma cell [26] = assay: Induction of apoptosis in mouse Ptch+/- p53-/- medulloblastoma cells implanted in athymic nude mouse at 25 to 50 mg/kg, ip bid for 15 consecutive days by TUNEL assay; assay type: functional, organism-based
Method in brief: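 Apoptosis in subcutaneous ptch+/−;p53−/− medulloblastoma allografts in nude mice (n = 5), dosed ip twice daily for 15 days. Tumor sections stained by TUNEL and apoptotic cells imaged at 60×.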

In the case of COc1ccc(CN2C[C@@H]3CN(S(=O)(=O)c4ccc(Cl)cc4)CC[C@@H]3Oc3c(NC(=O)C4CC4)cccc3C2=O)cc1 (racemic), the inhibition (Mus musculus [1]) is reported as “Dose-dependent effect”, the inhibition (Mus musculus [2]) is reported as “Dose-dependent effect” and the inhibition (Mus musculus [3]) is reported as “Dose-dependent effect”. For the same compound, the inhibition (Mus musculus [4]) was 97%, the inhibition (Mus musculus [5]) was “Active” and the inhibition (Mus musculus [6]) was “Active”. For the same compound, the inhibition (Mus musculus [7]) was “Active”, the inhibition (Mus musculus [8]) was “Active” and the inhibition (Homo sapiens [9]) was “inactive”. The inhibition (Homo sapiens [10]) was “Active”, the inhibition (Mus musculus [11]) was “Active” and the inhibition (Mus musculus [12]) was “Active”. For the same compound, the inhibition [13] was “inactive”, the inhibition (Mus musculus [14]) was “Dose-dependent effect” and the inhibition (Mus musculus [15]) was “Dose-dependent effect”. The inhibition (Mus musculus [16]) was “Active”, the inhibition (Mus musculus [17]) was “Active” and the inhibition (Mus musculus [18]) was “Dose-dependent effect”. The inhibition (Mus musculus [19]) was “Dose-dependent effect”, the inhibition (Mus musculus [20]) was “Dose-dependent effect” and the Activity (Medulloblastoma cell [21]) was “Dose-dependent effect”. For the same compound, the inhibition (Mus musculus [22]) was “Active”, the inhibition (Mus musculus [23]) was “Active” and the Activity (Mus musculus [24]) was “Active”. The Activity (Mus musculus [25]) was “Active” and the Activity (Medulloblastoma cell [26]) was “Active”.
